{"source": "ChEMBL document CHEMBL4706611", "about": "“Selective targeting of the αC and DFG-out pocket in p38 MAPK” (Eur J Med Chem, 2020)"}
{"assay": "Metabolic stability in human liver microsomes assessed as compound remaining preincubated for 5 mins in presence of NADPH regeneration system followed by HLM addition measured after 240 mins by LC-MS analysis", "type": "ADME, Microsome", "conditions": "read-out: Stabilty", "procedure,_shortened": "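Compounds were incubated with human liver microsomes and sampled at 0, 10, 20, 30, 60, 120, 180 and 240 min. Degradation and metabolite formation were followed by LC-MS, ESI(+). Run in triplicate; mean with standard deviation reported.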", "units": {"remaining at 4 h": "%"}}
{"smiles": "NC(=O)[C@H](CCC1CCCCC1)NC(=O)c1ccc(CNC(=O)c2cnn(-c3ccccc3)c2N)cc1", "remaining at 4 h": 66.9}
{"smiles": "Nc1c(C(=O)NCc2ccc(C(=O)N[C@@H](CCC3CCCCC3)C(=O)Nc3ccc(F)cc3)cc2)cnn1-c1ccccc1", "remaining at 4 h": 83.5}
{"smiles": "Nc1c(C(=O)NCc2ccc(C(=O)N[C@@H](CCC3CCCCC3)C(=O)NCc3ccncc3)cc2)cnn1-c1ccccc1", "remaining at 4 h": 99.5}
{"smiles": "CCNC(=O)[C@H](CCC1CCCCC1)NC(=O)c1ccc(CNC(=O)c2cnn(-c3ccccc3)c2N)cc1", "remaining at 4 h": 64}
